Measurements: PMC5837702 (Toxicological Sciences, 2017)
pIC50: −log10 of the molar value. Values joined by “and” are separate entries in the source; they are usually repeats but may differ in a detail not shown here. Equal entries are not always repeated. “Also recorded” adds a separate entry of the source.

Columns and labels:
[1] = test system: Salmonella Typhimurium TA98; assay: Bacterial reverse mutation test; type: cell-based; conditions: for Induction of revertant colonies compared with vehicle control: absence of metabolic activation; for Induction of revertants: presence of S9
bacteria [2] = conditions: cited from earlier work; for Mutagenic activity: 1 µg/plate, similar experimental conditions, ref Vanhaecke etal., 2008b
[3] = test system: mouse fibroblast C3H/M2 cells; conditions: ref Pfau etal., 1999, cited from earlier work; for Malignant transformation: in the presence of rat-liver S9; for Cell transformation: without metabolic activation
L. rossiae DSM 15184 = assay: Microbial MelQx transformation in mYCFA with glycerol; type: in vitro ADME, Lactobacillus rossiae; conditions: 100 µM MelQx, anaerobic, 37 °C, 3 days
L. reuteri ATCC 55730 = assay: as above; type: in vitro ADME, Lactobacillus reuteri; conditions: 100 µM MelQx, anaerobic, 37 °C, 3 days
[4] = test system: human colon epithelial cells (HCEC); assay: Cytotoxicity, CellTiter-Glo luminescent cell viability assay; type: cell-based; conditions: for LOAEL / NOAEL / BMD5 / BMD10 / BMDU5 / BMDL10 / BMDL5 / BMDU10 / pIC50: 24 h; for BMD5: 5% benchmark dose; for BMD10: 10% benchmark dose; for BMDU5: highest benchmark dose upper bound, Hill models; for BMDU5 / BMDL5: 5% response; for BMDL10: lower bound; for BMDL10 / BMDU10: 10% response; for BMDL5: lowest benchmark dose lower bound, exponential models; for BMDU10: upper bound; for IC10 (95% CI): mean of 3 experiments; for pIC50: Homo sapiens, read-out: IC50 (95% CI)
[5] = test system: complex human gut microbiota; assay: MelQx transformation by complex human colon microbiota; type: in vitro ADME; conditions: absence of glycerol, 100 μM MelQx, 37 °C, 72 h
How it was run: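 Faecal microbiota from a healthy person were immobilised in gellan-xanthan gel beads under strict anaerobiosis and inoculated (30% v/v) into a proximal-colon reactor (37 °C, pH 5.7). It was linked to a distal-colon reactor (37 °C, pH 6.8). PC and DC effluents seeded triplicate mYCFA batch fermentations. Supernatants were alkalinised with Na2CO3, extracted thrice with ethyl acetate, concentrated and analysed by LC-ESI-MS2.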

[6] = test system: Balb/c 3T3 clone A31-1-1 cells; assay: BALB/c 3T3 cell transformation assay; type: cell-based; conditions: for Induction of foci / cell transformation: concentrations of up to 50 µM
[7] = test system: human colon epithelial cells from a different origin; conditions: in presence of sulfotransferases; ref Herbst etal. (2006); cited from earlier work
[8] = Stability of MelQx-M1 under Ames assay conditions; type: in vitro ADME; conditions: 10% rat liver S9, 1 µM, 30 min, 37 °C
BALB/c 3T3 cells = conditions: non-cytotoxic concentrations; ref Nicken etal., 2015; cited from earlier work
bacteria [9] = assay: Ames test; type: cell-based; conditions: 1 µg/plate, expectation of the authors
rat intestinal tissues = conditions: ref Nicken etal., 2015; cited from earlier work
[10] = −S9, dose 5 µg/plate, positive control
[11] = 0.1 µM, 72 h exposure, n = 9–10
[12] = 0.5 µM, 72 h exposure, n = 9–10
[13] = +S9, dose 0.08 µM (0.01 µg/plate)
[14] = +S9, dose 0.2 µM (0.23 µM in text; 0.03 µg/plate MelQx, 0.04 MelQx-M1)
[15] = +S9, dose 0.8 µM (0.11 µg/plate MelQx, 0.13 MelQx-M1)
[16] = +S9, dose 2.3 µM (0.32 µg/plate MelQx, 0.40 MelQx-M1)
[17] = +S9, dose 7.7 µM (1.1 µg/plate MelQx, 1.3 MelQx-M1)
[18] = −S9, dose 0.08 µM (0.01 µg/plate)
[19] = −S9, dose 0.2 µM (0.03 µg/plate MelQx, 0.04 MelQx-M1)
[20] = −S9, dose 0.8 µM (0.11 µg/plate MelQx, 0.13 MelQx-M1)
[21] = −S9, dose 2.3 µM (0.32 µg/plate MelQx, 0.40 MelQx-M1)
[22] = −S9, dose 7.7 µM (1.1 µg/plate MelQx, 1.3 MelQx-M1)

With `O=[N+]([O-])c1ccc2c(c1)Cc1ccccc1-2` [2-nitrofluorene, 2-Nitrofluorene] the Mutagenic activity [1, 10] was 616 ± 18 revertants/plate.
In the case of `Cn1c(N)nc2ncc(-c3ccccc3)cc21` [PhIP, 2-amino-1-methyl-6-phenylimidazo[4,5-b]pyridine], the Mutagenic activity (bacteria [2]) is given as 1700 revertants/µg, the Malignant transformation [3] is given as “all induced malignant transformation” and the Cell transformation [3] is given as “none of the HCAs induced cell transformation”.
`Nc1ccc([N+](=O)[O-])cc1N` [4-NPD, 4-nitro-o-phenylenediamine] showed a Mutagenic activity [1, 10] of 695 ± 5 revertants/plate.
For `Cc1cnc2ccc3c(nc(N)n3C)c2n1` [MelQx, 2-Amino-3,8-dimethylimidazo[4,5-f]quinoxaline], the “Transformation efficiency on the basis of peak area (LC-ESI-MS2)” value (L. rossiae DSM 15184) was 72% ± 1.5%, the “Transformation efficiency on the basis of peak area (LC-ESI-MS2)” value (L. reuteri ATCC 55730) was 87% ± 0.9% and the LOAEL [4] was 50 µM. The NOAEL [4] was 10 µM, the BMD5 [4] was 26.5 µM and the BMD10 [4] was 55.2 µM. For the same molecule, the BMDU5 [4] was 55.8 µM, the BMDL10 [4] was 8.8 µM and the BMDL5 [4] was 4.1 µM. The BMDU10 [4] was 87.6 µM, the “Concentrations that reduced cell viability” value ([4]; 24 h exposure) was no less than 50 µM and the “IC10 (95% CI)” value ([4]; 24 h exposure) was 52 (31–87) µM. For the same molecule, the pIC50 [4] was 3.57, the “Transformation of MelQx to MelQx-M1” value [5] was “no transformation” and the “Mutagenicity relative to PhIP” value (bacteria [2]; Ames test, ref Pfau etal., 1999) was “about 10 times”. For the same molecule, the “Number of foci per plate” value [6, 11] was 0.1 ± 0.3, the “Number of foci per plate” value [6, 12] was 0.5 ± 0.7 and the “Number of foci per plate” value ([6]; 5 µM, 72 h exposure, n = 9–10) was 0.1 ± 0.3. For the same molecule, the “Number of foci per plate” value ([6]; 10 µM, 72 h exposure, n = 9–10) was 0.6 ± 0.7, the “Number of foci per plate” value ([6]; 50 µM, 72 h exposure, n = 9–10) was 0.6 ± 1.2 and the “Induction of foci / cell transformation” value [6] was “neither MelQx nor MelQx-M1 induced a significant amount of foci; also recorded: no detectable cell transformation”. For the same molecule, the Malignant transformation [3] was “all induced malignant transformation”, the Cell transformation [3] was “none of the HCAs induced cell transformation” and the Mutagenic activity [1, 13] was 352 ± 4 revertants/plate. It also gave a Mutagenic activity [1, 14] of 980 ± 20 revertants/plate, a Mutagenic activity [1, 15] of 1264 ± 38 revertants/plate and a Mutagenic activity [1, 16] of 1449 ± 132 revertants/plate. For the same molecule, the Mutagenic activity [1, 17] was greater than 1500 revertants/plate, the Mutagenic activity ([1]; +S9, dose 23–769 µM (3.2–107 µg/plate)) was greater than 1500 revertants/plate and the “Induction of revertant colonies compared with vehicle control” value [1] was “did not induce a significantly higher number of revertant colonies”. The Induction of revertants [1] was “induced a significant and concentration-dependent increase of the number of revertants”, the Mutagenic activity [1, 18] was 23 ± 1 revertants/plate and the Mutagenic activity [1, 19] was 21 ± 2 revertants/plate. For the same molecule, the Mutagenic activity [1, 20] was 20 ± 1 revertants/plate, the Mutagenic activity [1, 21] was 21 ± 1 revertants/plate and the Mutagenic activity [1, 22] was 20 ± 1 revertants/plate. For the same molecule, the Mutagenic activity ([1]; −S9, dose 23–769 µM (3.2–107 µg/plate)) was 21–22 revertants/plate.
In the case of `Cn1c(N)nc2c3cccnc3ccc21` [IQ, 2-amino-3-methylimidazo[4,5-f]quinoline], the Malignant transformation [3] is listed as “all induced malignant transformation” and the Cell transformation [3] is listed as “none of the HCAs induced cell transformation”.
For `Cn1c(NO)nc2ncc(-c3ccccc3)cc21` [N-OH-PhIP, 2-hydroxyamino-1-methyl-6-phenylimidazo[4,5-b]pyridine], the Malignant transformation [7] is given as “induced malignant transformation”.
Molecule `Cc1cnc2ccc3c(c2n1)N1CCC(O)N=C1N3C` (stereo not drawn) [MelQx-M1, 9-hydroxyl-2,7-dimethyl-7,9,10,11-tetrahydropyrimido[2′,1′:2,3]imidazo[4,5-f]quinoxaline] has an LOAEL [4] of 350 µM, an NOAEL [4] of 200 µM and a BMD5 [4] of 262.2 µM. For the same molecule, the BMD10 [4] was 334.6 µM, the BMDU5 [4] was 334 µM and 333.7 µM and the BMDL10 [4] was 272.8 µM. The BMDL5 [4] was 204 µM and 204.1 µM, the BMDU10 [4] was 366.1 µM and the “IC10 (95% CI)” value ([4]; 24 h exposure) was 316 (285–351) µM. For the same molecule, the pIC50 [4] was 3.21, the “Number of foci per plate” value [6, 11] was 1.1 ± 1.2 and the “Number of foci per plate” value [6, 12] was 0.1 ± 0.3. The “Number of foci per plate” value ([6]; 1 µM, 72 h exposure, n = 9–10) was 0.5 ± 0.7, the “Number of foci per plate” value ([6]; 2 µM, 72 h exposure, n = 9–10) was 0.1 ± 0.3 and the “Number of foci per plate” value ([6]; 3 µM, 72 h exposure, n = 9–10) was 0.1 ± 0.3. For the same molecule, the “Number of foci per plate” value ([6]; 4 µM, 72 h exposure, n = 9–10) was 0.2 ± 0.4, the “Number of foci per plate” value ([6]; 5 µM, 72 h exposure, n = 9–10) was 0 ± 0 and the “Number of foci per plate” value ([6]; 6 µM, 72 h exposure, n = 9–10) was 0.6 ± 0.8. For the same molecule, the “Number of foci per plate” value ([6]; 7 µM, 72 h exposure, n = 9–10) was 0.7 ± 1.5, the “Number of foci per plate” value ([6]; 10 µM, 72 h exposure, n = 9–10) was 1.4 ± 2.2 and the “Number of foci per plate” value ([6]; 50 µM, 72 h exposure, n = 9–10) was 0 ± 0. For the same molecule, the “Induction of foci / cell transformation” value [6] was “neither MelQx nor MelQx-M1 induced a significant amount of foci; also recorded: no detectable cell transformation”, the “Stability in the presence of S9” value [8] was “generation of small amounts of MelQx as a decomposition product” and the Mutagenic activity [1, 13] was 44 ± 1 revertants/plate. For the same molecule, the Mutagenic activity [1, 14] was 66 ± 5 revertants/plate, the Mutagenic activity [1, 15] was 182 ± 13 revertants/plate and the Mutagenic activity [1, 16] was 358 ± 4 revertants/plate. The Mutagenic activity [1, 17] was 770 ± 7 revertants/plate, the Mutagenic activity ([1]; +S9, dose 23 µM (4.0 µg/plate)) was 1000 ± 20 revertants/plate and the Mutagenic activity ([1]; +S9, dose 77–769 µM (14–135 µg/plate)) was greater than 1500 revertants/plate. The “Induction of revertant colonies compared with vehicle control” value [1] was “did not induce a significantly higher number of revertant colonies”, the “Mutagenic activity relative to MelQx in terms of revertants/plate” value ([1]; after microbial transformation of MelQx to MelQx-M1) was 3%–26% and the Induction of revertants [1] was “induced a significant and concentration-dependent increase of the number of revertants”. For the same molecule, the Mutagenic activity [1, 18] was 21 ± 1 revertants/plate, the Mutagenic activity [1, 19] was 21 ± 1 revertants/plate and the Mutagenic activity [1, 20] was 21 ± 1 revertants/plate. It also gave a Mutagenic activity [1, 21] of 22 ± 2 revertants/plate, a Mutagenic activity [1, 22] of 31 ± 2 revertants/plate and a Mutagenic activity ([1]; −S9, dose 23 µM (4.0 µg/plate)) of 32 ± 3 revertants/plate. For the same molecule, the Mutagenic activity ([1]; −S9, dose 77–769 µM (14–135 µg/plate)) was 41–54 revertants/plate.
In the case of `C[n+]1c2n(c3ncc(-c4ccccc4)cc31)CCC(O)N2.[Cl-]` (stereo not drawn) [PhIP-M1, 7-hydroxy-5-methyl-3-phenyl-6,7,8,9-tetrahydropyrido[3’,2’:4,5]imidazo[1,2-a]pyrimidin-5-ium chloride], the “Malignant transformation of BALB/c 3T3 cells” value (BALB/c 3T3 cells) is given as “did not induce malignant transformation; also recorded: does not induce cell transformation”, the Mutagenic activity (bacteria [2]) is given as 46 ± 2 revertants/µg and the Expected mutagenic activity (bacteria [9]) is given as 50 revertants/µg. For the same molecule, the Cytotoxicity (rat intestinal tissues) was “not being cytotoxic”.
In the case of `Cc1ccc2cc3c(ccc4ccccc43)c3c2c1CC3` [3-methylcholanthrene], the “Number of foci per plate” value ([6]; 15 µM, positive control) was “Medium (control), 0.1% DMSO, 15 µM 3-methylcholanthrene (MCA, positive control) induced 0.2 ± 0.4, 0 ± 0, and 14.1 ± 4.5 foci per plate, respectively. NT, not tested in this study. Data are displayed as mean ± SD (n = 9–10)”.
